Assay results from ChEMBL document CHEMBL4033777, “Next-Generation Hypoxic Cell Radiosensitizers: Nitroimidazole Alkylsulfonamides” (J Med Chem, 2018).
Values after ≈ are worked out from the molar mass of the structure shown.

What was measured:
[1] = Solubility of the compound in alphaMEM containing 5% FCS and 1% DMSO by HPLC analysis; assay type: physicochemical
How it was run: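 Saturated drug solutions were incubated at 37 °C in αMEM with 5% FCS and 1% DMSO. Dissolved drug was quantified by HPLC.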

HCT-116 [2] = experiment: Cytotoxicity against human HCT116 cells incubated for 4 hrs under anaerobic condition measured after 5 days by sulforhodamine B assay; assay type: functional, cell-based
How it was run: (§1)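 STR-authenticated, mycoplasma-free HCT116 cells in αMEM + 5% FCS were seeded at 700 cells/well and allowed 2 h to attach. Drug was added from DMSO stocks (<1% DMSO) in serial 3-fold dilutions for 4 h, oxic or anoxic (Pd-catalyst anaerobic chamber, medium pre-equilibrated ≥3 days). After washing, cells regrew for 5 days before SRB staining and IC50 determination.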

HCT-116 [3] = experiment: Hypoxic cytotoxicity ratio of IC50 for human HCT116 cells under oxic condition to IC50 for human HCT116 cells under anoxic condition
How it was run: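 HCT116 cells, 700 per well and attached 2 h, got a 4 h exposure to 3-fold serial dilutions (<1% DMSO) under air or in a Pd-catalyst anaerobic chamber with pre-equilibrated medium. Cells were washed, regrown 5 days, and stained with sulforhodamine B to give IC50. HCR = oxic IC50 / anoxic IC50.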

HCT-116 [4] = experiment: (§2) Hypoxia radiosensitization activity in human HCT116 cells assessed as survival ratio by measuring ratio of cell survival with 15 Gy radiation in absence to presence of compound at anoxic IC50 preincubated for 1 hr followed by 15 Gy irradiation measured after 10 days by methylene blue staining-based cell counting method; assay type: functional
How it was run: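 Anoxic HCT116 cells were seeded at 10^5/well and treated at the anoxic IC50 concentration for 1 h at room temperature. They were irradiated with 15 Gy (60Co, ~2 Gy/min) in a sealed steel box, then plated clonogenically. Colonies of >50 cells were counted […]. SR15 = survival with radiation / survival with drug + radiation.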

HCT-116 [5] = experiment: (§3) Hypoxia radiosensitization activity in human HCT116 cells assessed as sensitizer enhancement ratio by measuring ratio of radiation dose for 1% survival in absence to presence of compound at 4.39 mM preincubated for 1 hr followed by irradiation measured after 10 days by methylene blue staining-based cell counting method; assay type: functional
HCT-116 [6] = experiment: as §3, with “method relative to misonidazole” for “method”; assay type: functional
HCT-116 [7] = experiment: as §2, with “with” for “with 15 Gy”, “4.39 mM” for “anoxic IC50”, “6 to 29” for “15”; assay type: functional
HCT-116 [8] = experiment: as §2, with “with” for “with 15 Gy”, “4.39 mM” for “anoxic IC50”, “6 to 29” for “15”, “method relative to misonidazole” for “method”; assay type: functional
[9] = Electrophilicity of the compound in pH 7 phosphate buffer assessed as one-electron reduction potential
How it was run: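 The one-electron reduction potential was set by pulse radiolysis equilibria at pH 7.0 (2.5 mM phosphate), established within 20 µs against benzylviologen, methylviologen or triquat. ΔE came from equilibrium constants via the Nernst equation, at three concentration ratios and 22 ± 2 °C.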

HCT-116 [10] = experiment: Cytotoxicity against human HCT116 cells at anoxic IC50 incubated for 1 hr at 21 degC by clonogenic survival assay; settings: hct-116, 1 h
HCT-116 [11] = experiment: as §3, with “5” for “4.39”; assay type: functional
HCT-116 [12] = experiment: as §3, with “5” for “4.39”, “method relative to misonidazole” for “method”; assay type: functional
HCT-116 [13] = experiment: as §2, with “with” for “with 15 Gy”, “5 mM” for “anoxic IC50”, “6 to 29” for “15”; assay type: functional
HCT-116 [14] = experiment: as §2, with “with” for “with 15 Gy”, “5 mM” for “anoxic IC50”, “6 to 29” for “15”, “method relative to misonidazole” for “method”; assay type: functional
HCT-116 [15] = experiment: as §2, with “with” for “with 15 Gy”, “1.34 mM” for “anoxic IC50”, “6 to 29” for “15”; assay type: functional
HCT-116 [16] = experiment: as §2, with “with” for “with 15 Gy”, “1.34 mM” for “anoxic IC50”, “6 to 29” for “15”, “method relative to misonidazole” for “method”; assay type: functional
HCT-116 [17] = experiment: as §2, with “with” for “with 15 Gy”, “2.86 mM” for “anoxic IC50”, “6 to 29” for “15”; assay type: functional
HCT-116 [18] = experiment: as §2, with “with” for “with 15 Gy”, “2.86 mM” for “anoxic IC50”, “6 to 29” for “15”, “method relative to misonidazole” for “method”; assay type: functional
HCT-116 [19] = experiment: as §3, with “0.81” for “4.39”; assay type: functional
HCT-116 [20] = experiment: as §3, with “0.81” for “4.39”, “method relative to misonidazole” for “method”; assay type: functional
HCT-116 [21] = experiment: as §2, with “with” for “with 15 Gy”, “0.81 mM” for “anoxic IC50”, “6 to 29” for “15”; assay type: functional
HCT-116 [22] = experiment: as §2, with “with” for “with 15 Gy”, “0.81 mM” for “anoxic IC50”, “6 to 29” for “15”, “method relative to misonidazole” for “method”; assay type: functional
HCT-116 [23] = experiment: Cytotoxicity against human HCT116 cells incubated for 4 hrs under aerobic condition measured after 5 days by sulforhodamine B assay; assay type: cell-based; how it was run: as §1
HCT-116 [24] = experiment: as §3, with “2.32” for “4.39”; assay type: functional
HCT-116 [25] = experiment: as §3, with “2.32” for “4.39”, “method relative to misonidazole” for “method”; assay type: functional
HCT-116 [26] = experiment: as §2, with “with” for “with 15 Gy”, “2.32 mM” for “anoxic IC50”, “6 to 29” for “15”; assay type: functional
HCT-116 [27] = experiment: as §2, with “with” for “with 15 Gy”, “2.32 mM” for “anoxic IC50”, “6 to 29” for “15”, “method relative to misonidazole” for “method”; assay type: functional

SMILES	solubility [1] [mM]	IC50 (HCT-116 [2]) [mM]	Ratio IC50 (HCT-116 [3])	Ratio (HCT-116 [4])	Activity [9] [mV]	Activity (HCT-116 [10])	further results
COCCNS(=O)(=O)CCn1cncc1[N+](=O)[O-]	24.4 (≈ 6.79 mg/mL)	4.4	2.5	122	-450	Non-Toxic	Ratio (HCT-116 [5]): 1.56; fold change (FC) (HCT-116 [6]): 1.08; Ratio (HCT-116 [7]): 26; fold change (FC) (HCT-116 [8]): 2.23
Cc1ncc([N+](=O)[O-])n1CCS(=O)(=O)NCCN1CCCCC1						Non-Toxic	Ratio (HCT-116 [15]): 24; fold change (FC) (HCT-116 [16]): 2.36
COCCNS(=O)(=O)CCn1c([N+](=O)[O-])cnc1C						Non-Toxic	Ratio (HCT-116 [17]): 4.8; fold change (FC) (HCT-116 [18]): 0.58
O=[N+]([O-])c1nccn1CCS(=O)(=O)NCCO	75.3 (≈ 19.9 mg/mL)	0.8	8	12	-391	Non-Toxic	Ratio (HCT-116 [19]): 1.27; fold change (FC) (HCT-116 [20]): 0.92; Ratio (HCT-116 [21]): 4.2; fold change (FC) (HCT-116 [22]): 0.54; IC50 (HCT-116 [23]): 0.38 to 4.8 mM

Further lines, with some results ahead:

solubility [1] [mM]	SMILES	IC50 (HCT-116 [2]) [mM]	Ratio IC50 (HCT-116 [3])	Ratio (HCT-116 [4])	Activity [9] [mV]	Activity (HCT-116 [10])	further results
69.3 (≈ 18.3 mg/mL)	O=[N+]([O-])c1cncn1CCS(=O)(=O)NCCO	5.3	2	282		Non-Toxic	Ratio (HCT-116 [11]): 1.81; fold change (FC) (HCT-116 [12]): 1.23; Ratio (HCT-116 [13]): 163; fold change (FC) (HCT-116 [14]): 12.1
23.7 (≈ 5.93 mg/mL)	O=[N+]([O-])c1cncn1CS(=O)(=O)NCCO	2.3	4	181		Non-Toxic	Ratio (HCT-116 [24]): 1.81; fold change (FC) (HCT-116 [25]): 1.28; Ratio (HCT-116 [26]): 114; fold change (FC) (HCT-116 [27]): 14.8
